Activity and Emax data for 8 compounds are collected here from ChEMBL document CHEMBL4813967, “Tackling resistance in chronic myeloid leukemia: Novel cell death modulators with improved efficacy” (Eur J Med Chem, 2021).

Active and inactive are the calls of the source. No cut-off for these calls is given here.

In data set [1] the test system is K562. As to the kind of experiment: Induction of cell sensitization to imatinib in imatinib-resistant human K562 cells assessed as cell death at 10 uM incubated for 72 hrs in presence of 1 uM imatinib by PI staining based flow cytometry (reference value: 19%). The class given is functional. (In general: A flow cytometer gives signals particle by particle.)
The subject of data set [2] is K562. Briefly: Induction of cell sensitization to imatinib in imatinib-resistant human K562 cells assessed as cell death at 1.75 uM incubated for 72 hrs in presence of 1 uM imatinib by PI staining based flow cytometry (reference value: 19%). The format is functional.
Data set [3] relates to K562. Briefly: Induction of cell sensitization to imatinib in imatinib-resistant human K562 cells assessed as cell death at 5 uM incubated for 72 hrs in presence of 1 uM imatinib by PI staining based flow cytometry (reference value: 19%). The format is functional.
The test system of data set [4] is K562. Briefly: Induction of cell sensitization to imatinib in imatinib-resistant human K562 cells assessed as cell death at >10 uM incubated for 72 hrs in presence of 1 uM imatinib by PI staining based flow cytometry. The class given is functional. The note with it: dose microM >10, time 72.0 hrs. In short, it runs like this:
(§1)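 K562-resistant cells, a doxorubicin-resistant K562 subclone (KD225), grown in RPMI 1640 with 10% FCS. Seeded 2×10^5/well and exposed 72 h to compound alone or with 1 µM imatinib. PI/Triton X-100 staining 2 h at 4 °C; flow cytometry scoring sub-G1 nuclei as dead cells. DMSO vehicle (≤0.1%) controls. Mean ± SEM of ≥3 experiments.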

Data set [5] addresses T1, Signal transducer and activator of transcription 5A (Homo sapiens) (UniProt P42229).
T1 sequence (whole entry): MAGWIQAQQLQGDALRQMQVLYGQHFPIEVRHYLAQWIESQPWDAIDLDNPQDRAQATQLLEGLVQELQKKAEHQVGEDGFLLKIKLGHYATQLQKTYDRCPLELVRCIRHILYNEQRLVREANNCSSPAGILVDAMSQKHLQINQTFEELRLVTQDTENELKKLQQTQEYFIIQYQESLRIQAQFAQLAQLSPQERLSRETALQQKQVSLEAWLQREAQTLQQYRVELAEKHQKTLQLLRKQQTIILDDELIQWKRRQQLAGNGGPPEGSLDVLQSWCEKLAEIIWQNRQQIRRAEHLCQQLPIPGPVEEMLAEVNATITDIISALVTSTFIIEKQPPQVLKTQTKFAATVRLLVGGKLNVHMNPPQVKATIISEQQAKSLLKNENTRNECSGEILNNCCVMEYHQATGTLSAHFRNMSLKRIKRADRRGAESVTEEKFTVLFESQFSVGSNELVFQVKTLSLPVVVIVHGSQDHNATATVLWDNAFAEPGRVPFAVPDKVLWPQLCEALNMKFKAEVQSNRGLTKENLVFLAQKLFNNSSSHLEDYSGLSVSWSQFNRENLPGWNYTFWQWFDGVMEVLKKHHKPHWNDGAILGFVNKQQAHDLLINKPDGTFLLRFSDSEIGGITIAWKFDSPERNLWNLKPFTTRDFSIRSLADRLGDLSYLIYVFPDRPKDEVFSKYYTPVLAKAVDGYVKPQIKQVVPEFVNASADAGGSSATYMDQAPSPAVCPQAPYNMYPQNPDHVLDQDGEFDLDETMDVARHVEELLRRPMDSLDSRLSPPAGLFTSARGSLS
Briefly: Inhibition of STAT5 phosphorylation at Y694/699 residue in imatinib-resistant human K562 cells assessed as phosphorylated STAT5 level at 5 uM incubated for 6 hrs in presence of imatinib by Jess Simple Western immunoassay (reference value: 100%). The class given is cell-based. Further details: scale not given: the % may be the effect or the level left.

Data set [6] concerns K562. As to the kind of experiment: Cytotoxicity against imatinib-resistant human K562 cells assessed as cell death at 5 uM incubated for 72 hrs by propidium iodide staining based flow cytometry. The settings on record: k562, 72 h. A digest of the protocol:
as §1

Data set [7] can be described thus: Modulation of STAT5 expression in imatinib-resistant human K562 cells assessed as STAT5 level at 5 uM measured after 6 hrs by Jess Simple Western immunoassay (reference value: 100%). The format is functional. In short, it runs like this:
(§2)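 K562-resistant (doxorubicin-resistant KD225) cells treated 6 h with compound at 5 µM, alone or with 1 µM imatinib, against a DMSO control. Total protein extracts analysed by capillary Jess Simple Western. STAT5 antibody 10 µg/ml with 0.2 mg/ml lysate; pSTAT5 (Y694/699) antibody 20 µg/ml with 2 mg/ml lysate. GAPDH (0.4 µg/ml) as loading reference; HRP anti-rabbit secondary.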

A short description of data set [8]: Cytotoxicity against human HS5 cells assessed as cell death at 5 uM incubated for 72 hrs by PI staining based flow cytometry. The note with it: hs5, 72 h. A digest of the protocol:
(§3)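 HS-5 stromal cells in DMEM with 10% FCS, 5% CO2, 37 °C. Seeded 0.5×10^5/well, given compound (5 µM) alone or with imatinib, and incubated 72 h. Cells stained with PI/Triton X-100 for 2 h at 4 °C. Dead cells counted by flow cytometry as sub-G1 nuclei. DMSO vehicle control included.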

Data set [9] in a line: Cytotoxicity against human HS5 cells assessed as cell death at 5 uM incubated for 72 hrs in presence of imatinib by PI staining based flow cytometry. The settings on record: hs5, 72 h. In short, it runs like this:
as §3

A short description of data set [10]: Modulation of STAT5 expression in imatinib-resistant human K562 cells assessed as STAT5 level at 5 uM measured after 6 hrs in presence of imatinib by Jess Simple Western immunoassay (reference value: 100%). The class given is functional.
In data set [11] the test system is COS-7. As to the kind of experiment: Cytotoxicity against African green monkey COS7 cells assessed as cell viability at 10 uM incubated for 72 hrs by MTT assay. The settings on record: chlorocebus aethiops, cos-7, 72 h. For orientation: Tetrazolium assays rely on reduction of a dye to a coloured formazan, in cell work by metabolically active cells.
For data set [12], the system named is COS-7. As to the kind of experiment: Cytotoxicity against African green monkey COS7 cells assessed as cell viability at 10 uM incubated for 72 hrs by MTT assay. The class given is cell-based. The settings on record: chlorocebus aethiops, cos-7, 72 h. In short, it runs like this:
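COS-7 cells in DMEM with 10% FCS and L-glutamine, no antibiotics or phenol red. Seeded 2×10^3/well in triplicate, grown 24 h, then compound added at 10 µM final and incubated 72 h. Modified MTT (tetrazolium) metabolic-activity readout by absorbance. DMSO control set to 100%; DMSO ≤0.1%. Mean + SD of ≥3 experiments, triplicate determinations.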

The target of data set [13] is T2, Peroxisome proliferator-activated receptor gamma (Homo sapiens, UniProt P37231).
T2 sequence (P37231 whole entry): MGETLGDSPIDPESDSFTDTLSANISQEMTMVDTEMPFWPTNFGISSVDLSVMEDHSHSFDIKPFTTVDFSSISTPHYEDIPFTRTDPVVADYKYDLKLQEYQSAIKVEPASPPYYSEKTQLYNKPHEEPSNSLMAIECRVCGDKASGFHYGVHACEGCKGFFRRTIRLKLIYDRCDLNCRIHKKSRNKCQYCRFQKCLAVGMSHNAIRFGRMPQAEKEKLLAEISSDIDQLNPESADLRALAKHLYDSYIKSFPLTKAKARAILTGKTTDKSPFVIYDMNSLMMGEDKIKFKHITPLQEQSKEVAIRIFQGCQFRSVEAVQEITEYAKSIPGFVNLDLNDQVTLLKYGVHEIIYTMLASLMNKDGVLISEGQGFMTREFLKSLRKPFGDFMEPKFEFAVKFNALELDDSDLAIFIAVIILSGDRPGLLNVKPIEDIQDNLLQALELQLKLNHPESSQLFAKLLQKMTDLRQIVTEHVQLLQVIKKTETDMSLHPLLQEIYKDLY
Briefly: Agonist activity at Gal4-fused human PPARgamma transfected in African green monkey COS7 cells co-transfected with pGal5-TK-pGL3 and pRenilla-CMV assessed as receptor transactivation at 10 uM incubated for 39 hrs by dual luciferase reporter gene assay relative to piaglitazone. The settings on record: COS-7, human, read-out: max activation. The class given is cell-based. In short, it runs like this: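 COS-7 cells (10^4/well, triplicates) grown 24 h, then transiently transfected with pGal5-TK-pGL3 (90 ng), pGal4-hPPARγDEF (9 ng) and pRenilla-CMV (3 ng). Compound added 7 h later, incubation 39 h. Cells lysed by freezing at -80 °C overnight plus lysis buffer. Firefly luciferase normalised to Renilla. Activity at 10 µM expressed relative to pioglitazone at 10 µM (100%). Mean ± SD of ≥3 experiments.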

Data set [14] has as its target T1, Signal transducer and activator of transcription 5A (Homo sapiens). As to the kind of experiment: Inhibition of STAT5 phosphorylation at Y694/699 residue in imatinib-resistant human K562 cells assessed as phosphorylated STAT5 level at 5 uM incubated for 6 hrs by Jess Simple Western immunoassay (reference value: 100%). The format is cell-based. Further details: scale not given: the % may be the effect or the level left. In short, it runs like this:
as §2

In the case of `CCCc1nc2c(C)cc(-c3nc4ccccc4n3C)cc2n1Cc1ccc(-c2ccccc2C(N)=O)cc1`, the Activity is reported as 89% in the data set with K562 [1], 41% with K562 [2] and 76% with K562 [3].
For `CCc1ccc(CCOc2ccc(CC3SC(=O)NC3=O)cc2)nc1` (stereo not drawn), in the data set on K562 [4], the result was inactive.
As for `CCCc1nc2c(F)cccc2n1Cc1ccc(-c2ccccc2C(=O)OC)cc1`, the Activity in data set [5] was 42%; with K562 [6], “<= 20%”; in data set [7] it was 98%; in [8], “Non-Toxic”; with K562 [1], above 85%; in data set [9], “Non-Toxic”. The Activity in data set [10] was 103%; in the data set on COS-7 [11], “Non-Toxic”; in the data set with COS-7 [12], “Non-Toxic”; in the data set with K562 [3], 26%; in data set [14], 102%. Further, in [13], the Emax at 10 µM came out at 14.7%.
For `CCCc1nc2c(C)cc(-c3nc4ccccc4n3C)cc2n1Cc1ccc(-c2ccccc2C(=O)O)cc1` [TELMISARTAN], the results for the Activity in the data set on K562 [1], in the data set with K562 [2] and in the data set on K562 [3] were 63%, 21% and 57%, respectively. Also, the Emax at 10 µM in [13] worked out at 59.8%.
As to `CCCc1nc2c(Br)cccc2n1Cc1ccc(-c2ccccc2C#N)cc1`, the Activity is 4% in data set [5]; “<= 20%” in the data set with K562 [6]; 107% in data set [7]; “Non-Toxic” in data set [8]; above 85% with K562 [1]; “Non-Toxic” in [9]. In addition, the Activity was 103% in data set [10]; “Non-Toxic” with COS-7 [11]; “Non-Toxic” in the data set with COS-7 [12]; above 76% in the data set with K562 [3]; 90% in data set [14]. For the same compound, the Emax at 10 µM in [13] amounted to 41.1%.
Turning to `CCCc1nc2c(Br)cccc2n1Cc1ccc(-c2ccccc2C(=O)OC)cc1`, the Activity in [5] was 27%; in the data set with K562 [6], “<= 20%”; in [7], 103%; in [8], “Non-Toxic”; in the data set on K562 [1] it was 66%; in data set [9], “Non-Toxic”. In addition, the Activity in [10] is 116%; in the data set on COS-7 [11] it was “Non-Toxic”; in the data set on COS-7 [12], “Non-Toxic”; in the data set on K562 [3], 26%; in [14] it was 89%. Further, the Emax at 10 µM in data set [13] was determined as 11.6%.
Regarding `CCCc1nc2ccccc2n1Cc1ccc(-c2ccccc2C(=O)OC)cc1`, the Activity is 2% in data set [5]; “<= 20%” in the data set on K562 [6]; 112% in data set [7]; “Non-Toxic” in data set [8]; above 85% in the data set with K562 [1]; “Non-Toxic” in [9]. In addition, the Activity is 112% in [10]; “Non-Toxic” in the data set on COS-7 [11]; “Non-Toxic” in the data set with COS-7 [12]; 57% with K562 [3]; 104% in data set [14]. Also, in [13], the Emax at 10 µM was 21.6%.
Regarding `CCCc1nc2c(Cl)cccc2n1Cc1ccc(-c2ccccc2C(=O)OC)cc1`, the Activity is 3% in data set [5]; “<= 20%” with K562 [6]; 103% in [7]; “Non-Toxic” in [8]; above 85% in the data set on K562 [1]; “Non-Toxic” in [9]. For the same compound, the Activity in data set [10] is 101%; in the data set with COS-7 [11], “Non-Toxic”; in the data set with COS-7 [12], “Non-Toxic”; with K562 [3], 57%; in data set [14] it was 87%. Moreover, the Emax at 10 µM in [13] came to 22.2%.
